One experiment concerns CCRF-CEM. The experiment is described as follows: Antiproliferative activity against human CEM cells. Format: functional, cell-based.
A short description of experiment [1]: Antiproliferative activity against human DND1 cells. The format is functional, cell-based.
A further experiment has as its system PC-3. The experiment is described as follows: Antiproliferative activity against human PC3 cells. The format is functional, cell-based.
For another experiment, the system named is MOLT-3. The experiment is described as follows: Antiproliferative activity against human Molt3 cells. Format: functional, cell-based.
The target in experiment [2] is T1, Tubulin (Homo sapiens) (UniProt P68371+Q9H4B7+P0DPH7+P68366+Q13509+Q71U36+P04350+Q3ZCM7+P07437+P68363+Q9BQE3+Q6PEY2+Q13885+Q9BVA1+Q9BUF5). The experiment is described as follows: Inhibition of tubulin polymerization. The format is protein-complex assay. An outline of the steps:
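Purified […] in reaction buffer with GTP and Mg²⁺ was incubated for assembly with or without test compound (1–5 uM), with vincristine or paclitaxel (20 uM) as controls. Assembly was read as OD at 340 nm every 2 min. Each point is the mean of two independent experiments.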

The next experiment deals with DU-145. Briefly: Antiproliferative activity against human DU145 cells. The format is functional, cell-based.
Another experiment concerns Bel-7402. Briefly: Antiproliferative activity against human Bel7402 cells. Format: functional, cell-based.
A further experiment deals with MCF7. Briefly: Antiproliferative activity against human MCF7 cells. The format is functional, cell-based.
For experiment [3], the target named is T1, Tubulin (Homo sapiens). Briefly: Inhibition of tubulin polymerization at 20 uM. The format is protein-complex assay.

Molecules are shown by their SMILES.

For the compound `COc1cc(C(=O)c2ccc3occc3c2)cc(OC)c1OC`, in the experiment with CCRF-CEM, the IC50 came out at 288 nM.

`CCn1c2ccccc2c2cc(C(=O)c3cc(OC)c(OC)c(OC)c3)ccc21`: the IC50 in [1] came to 21 nM; with PC-3 it was 103 nM; with MOLT-3, 51 nM; with DU-145, 39 nM; in the experiment on CCRF-CEM, 90 nM; with Bel-7402, 90 nM. The compound further yielded an IC50 in the experiment with MCF7 of 26 nM. Further, the Activity entry at Tubulin (Homo sapiens) [2] is “Dose-dependent effect”.

On to `COc1cc(C(=O)c2ccc3c(ccn3C)c2)cc(OC)c1OC`, for which the IC50 was determined as 15 nM in [1]; 25 nM in the experiment on PC-3; 18 nM in the experiment with MOLT-3; 26 nM in the experiment on DU-145; 18 nM in the experiment with CCRF-CEM; 21 nM in the experiment on Bel-7402. Besides, in the experiment on MCF7, it took 9.2 nM to reach half-maximal inhibition (IC50).

As for `CC[C@]1(O)C[C@H]2CN(CCc3c([nH]c4ccccc34)[C@@](C(=O)OC)(c3cc4c(cc3OC)N(C=O)[C@H]3[C@@](O)(C(=O)OC)[C@H](OC(C)=O)[C@]5(CC)C=CCN6CC[C@]43[C@@H]65)C2)C1`, the inhibition on Tubulin (Homo sapiens) [3] amounted to 87%.

Turning to `COc1ccc(OC)c(C(=O)c2ccc3c(ccn3C)c2)c1`, in the experiment on CCRF-CEM, it took 2370 nM to reach half-maximal inhibition (IC50).

In the experiment on CCRF-CEM, `CCn1c2ccccc2c2cc(NS(=O)(=O)c3ccc(OC)cc3OC)ccc21` registered an IC50 of 57 nM.

On to `COc1cc(C(=O)c2ccc3sccc3c2)cc(OC)c1OC`, for which the IC50 in the experiment with CCRF-CEM is 303 nM.

Regarding `COc1ccc(C(=O)c2ccc3c(ccn3C)c2)cc1`, in the experiment with CCRF-CEM, 1130 nM corresponded to half-maximal inhibition (IC50).

On to `COc1ccc(C(=O)c2ccc3c(ccn3C)c2)c(OC)c1`, for which the IC50 in experiment [1] turned out to be 118 nM; with PC-3 it was 203 nM; with MOLT-3 it was 24 nM; with DU-145, 34 nM; in the experiment on CCRF-CEM, 102 nM; with Bel-7402, 44 nM. The same compound yielded an IC50 in the experiment on MCF7 of 85 nM.

`COc1ccc(C(=O)c2ccc3c(ccn3C)c2)c(OC)n1`: the IC50 in the experiment with CCRF-CEM came to 1010 nM.

With `COc1ccc(/C=C\c2cc(OC)c(OC)c(OC)c2)cc1O` [COMBRETASTATIN A4], in experiment [1], 2.5 nM corresponded to half-maximal inhibition (IC50).

`CCn1c2ccccc2c2cc(C(=O)c3ccc(OC)nc3OC)ccc21` gave an IC50 in the experiment with CCRF-CEM of 555 nM.

With `COc1cc([C@@H]2c3cc4c(cc3C(O)[C@H]3COC(=O)[C@H]23)OCO4)cc(OC)c1OC` (single isomer, unassigned) [PODOFILOX], in experiment [1], it took 12 nM to reach half-maximal inhibition (IC50).

`COc1ccc(C(=O)c2ccc3c(ccn3C)c2)cc1OC` registered an IC50 in the experiment on CCRF-CEM of 1690 nM.

Take `COc1cc(C(=O)c2ccc3[nH]ccc3c2)cc(OC)c1OC`: in the experiment with CCRF-CEM, the IC50 is 225 nM.

On to `CCn1c2ccccc2c2cc(NS(=O)(=O)c3cc(OC)c(OC)c(OC)c3)ccc21`, for which the IC50 in experiment [1] was 89 nM; in the experiment on PC-3, 201 nM; with MOLT-3 it was 20 nM; in the experiment with DU-145 it was 603 nM; in the experiment on CCRF-CEM, 56 nM; in the experiment with Bel-7402, 201 nM. It took 89 nM to reach half-maximal inhibition in the experiment on MCF7 (IC50).

Compound `COc1cc(C(=O)c2cccc3ccn(C)c23)cc(OC)c1OC` displayed an IC50 in the experiment on CCRF-CEM of 307 nM.

`CCn1c2ccccc2c2cc(NS(=O)(=O)c3cc(OC)ccc3OC)ccc21` displayed an IC50 with CCRF-CEM of 61 nM.

For the compound `COc1cc(OC)cc(C(=O)c2ccc3c(ccn3C)c2)c1`, the IC50 in the experiment on CCRF-CEM was 1690 nM.

`CCn1c2ccccc2c2cc(C(O)c3cc(OC)c(OC)c(OC)c3)ccc21` (centres undefined) registered an IC50 in the experiment with CCRF-CEM of 192 nM.

On to `COc1cc(C(=O)c2ccc3ccn(C)c3c2)cc(OC)c1OC`, for which the IC50 in experiment [1] turned out to be 27 nM; in the experiment on PC-3 it was 75 nM; in the experiment with MOLT-3, 18 nM; in the experiment with DU-145 it was 75 nM; in the experiment with CCRF-CEM it was 30 nM; in the experiment with Bel-7402 it was 27 nM. In the experiment on MCF7, this compound displayed an IC50 of 24 nM.

`COc1cc(C(O)c2ccc3c(ccn3C)c2)cc(OC)c1OC` (centres undefined): the IC50 was 59 nM in experiment [1]; 117 nM in the experiment with PC-3; 38 nM in the experiment on MOLT-3; 103 nM with DU-145; 59 nM in the experiment with CCRF-CEM; 88 nM with Bel-7402. For the same compound, in the experiment with MCF7, inhibition was half-maximal at 44 nM (IC50).

As usually defined, the IC50 is the concentration needed to halve the response being measured. Higher therefore signals weaker potency. By inhibition is commonly meant the drop in the measured response relative to a control, in per cent. A low value points to a weak effect.

The values above are taken from ChEMBL document CHEMBL1148871, “Novel potent antimitotic heterocyclic ketones: synthesis, antiproliferative activity, and structure-activity relationships” (Bioorg Med Chem Lett, 2007).
